# In ChEMBL document CHEMBL5696442, “Discovery of type II inhibitors of TGFβ-activated kinase 1 (TAK1) and mitogen-activated protein kinase kinase kinase kinase 2 (MAP4K2)” (J Med Chem, 2015):
# Calls of active or inactive are those of the source. The rule behind the calls is not given here.
# Columns and labels:
# [1] = biological target: T1, Tyrosine-protein kinase CSK (Homo sapiens, UniProt P41240); assay: Inhibition of CSK (unknown origin) ACT labeling site by KiNativ Profiling analysis
# [2] = biological target: T2, Mitogen-activated protein kinase kinase kinase 20 (Homo sapiens, UniProt Q9NYL2); assay: Inhibition of ZAK Lys1 labeling site in human Huh-7 cell lysate at 1 uM by KiNativ Profiling analysis relative to control; format: subcellular
# Target sequence in this assay (Q9NYL2 2-800 limits assumed): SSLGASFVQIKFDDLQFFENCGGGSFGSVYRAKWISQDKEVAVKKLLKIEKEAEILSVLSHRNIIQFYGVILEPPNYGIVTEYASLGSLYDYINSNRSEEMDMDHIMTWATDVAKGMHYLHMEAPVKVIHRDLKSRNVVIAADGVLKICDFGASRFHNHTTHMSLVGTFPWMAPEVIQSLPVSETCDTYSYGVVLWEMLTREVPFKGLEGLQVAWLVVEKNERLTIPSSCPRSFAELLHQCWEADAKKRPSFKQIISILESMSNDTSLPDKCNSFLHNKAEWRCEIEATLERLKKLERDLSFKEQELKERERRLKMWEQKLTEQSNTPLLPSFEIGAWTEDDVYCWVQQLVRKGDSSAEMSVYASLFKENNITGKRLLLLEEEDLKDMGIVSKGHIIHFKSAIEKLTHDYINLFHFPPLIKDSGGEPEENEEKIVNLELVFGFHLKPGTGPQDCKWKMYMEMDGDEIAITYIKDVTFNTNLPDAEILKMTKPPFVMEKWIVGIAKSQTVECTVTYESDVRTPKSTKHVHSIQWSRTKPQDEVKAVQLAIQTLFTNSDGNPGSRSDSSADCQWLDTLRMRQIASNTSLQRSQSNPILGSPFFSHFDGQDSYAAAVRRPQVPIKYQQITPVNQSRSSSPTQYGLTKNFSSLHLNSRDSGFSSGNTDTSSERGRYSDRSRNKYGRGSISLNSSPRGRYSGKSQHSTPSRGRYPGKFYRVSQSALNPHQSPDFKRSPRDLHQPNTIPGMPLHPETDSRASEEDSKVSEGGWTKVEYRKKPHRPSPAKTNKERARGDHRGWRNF
# [3] = biological target: T3, Mitogen-activated protein kinase kinase kinase kinase 2 (Homo sapiens, UniProt Q12851); assay: Inhibition of MAP4K2 (unknown origin) Lys1 labeling site by KiNativ Profiling analysis
# T3 sequence (Q12851 whole entry): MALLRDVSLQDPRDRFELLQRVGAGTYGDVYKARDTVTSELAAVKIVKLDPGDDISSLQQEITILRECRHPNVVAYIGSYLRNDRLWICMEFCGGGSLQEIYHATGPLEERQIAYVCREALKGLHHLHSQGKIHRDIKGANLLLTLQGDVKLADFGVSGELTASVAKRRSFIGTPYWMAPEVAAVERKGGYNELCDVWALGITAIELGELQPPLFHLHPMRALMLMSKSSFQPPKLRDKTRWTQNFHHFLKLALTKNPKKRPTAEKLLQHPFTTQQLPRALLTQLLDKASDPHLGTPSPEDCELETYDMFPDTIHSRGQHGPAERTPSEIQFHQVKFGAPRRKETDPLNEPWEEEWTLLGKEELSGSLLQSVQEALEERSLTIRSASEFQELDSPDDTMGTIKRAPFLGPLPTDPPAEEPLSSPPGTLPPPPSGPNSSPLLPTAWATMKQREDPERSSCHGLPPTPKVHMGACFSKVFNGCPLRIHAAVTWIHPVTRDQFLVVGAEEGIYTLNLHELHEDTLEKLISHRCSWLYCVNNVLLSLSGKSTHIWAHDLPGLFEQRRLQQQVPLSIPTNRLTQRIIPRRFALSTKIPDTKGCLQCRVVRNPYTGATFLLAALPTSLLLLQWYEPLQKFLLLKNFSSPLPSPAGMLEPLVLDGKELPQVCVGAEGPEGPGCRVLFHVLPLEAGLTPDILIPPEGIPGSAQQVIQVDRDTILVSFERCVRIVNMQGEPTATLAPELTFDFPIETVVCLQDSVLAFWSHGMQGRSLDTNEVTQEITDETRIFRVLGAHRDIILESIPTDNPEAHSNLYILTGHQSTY
# [4] = biological target: T1, Tyrosine-protein kinase CSK; assay: Inhibition of CSK ACT labeling site in human Huh-7 cell lysate at 1 uM by KiNativ Profiling analysis relative to control; format: subcellular
# [5] = biological target: T4, Tyrosine-protein kinase ABL1 (Homo sapiens, UniProt P00519); assay: Inhibition of ABL ACT labeling site in human Huh-7 cell lysate at 1 uM by KiNativ Profiling analysis relative to control; format: subcellular
# [6] = biological target: T5, Mitogen-activated protein kinase kinase kinase 7 (Homo sapiens) (UniProt O43318); assay: Inhibition of TAK1 Lys2 labeling site in human A-375 cells at 0.5 uM by KiNativ Profiling analysis relative to control; format: cell-based
# T5 sequence (whole entry): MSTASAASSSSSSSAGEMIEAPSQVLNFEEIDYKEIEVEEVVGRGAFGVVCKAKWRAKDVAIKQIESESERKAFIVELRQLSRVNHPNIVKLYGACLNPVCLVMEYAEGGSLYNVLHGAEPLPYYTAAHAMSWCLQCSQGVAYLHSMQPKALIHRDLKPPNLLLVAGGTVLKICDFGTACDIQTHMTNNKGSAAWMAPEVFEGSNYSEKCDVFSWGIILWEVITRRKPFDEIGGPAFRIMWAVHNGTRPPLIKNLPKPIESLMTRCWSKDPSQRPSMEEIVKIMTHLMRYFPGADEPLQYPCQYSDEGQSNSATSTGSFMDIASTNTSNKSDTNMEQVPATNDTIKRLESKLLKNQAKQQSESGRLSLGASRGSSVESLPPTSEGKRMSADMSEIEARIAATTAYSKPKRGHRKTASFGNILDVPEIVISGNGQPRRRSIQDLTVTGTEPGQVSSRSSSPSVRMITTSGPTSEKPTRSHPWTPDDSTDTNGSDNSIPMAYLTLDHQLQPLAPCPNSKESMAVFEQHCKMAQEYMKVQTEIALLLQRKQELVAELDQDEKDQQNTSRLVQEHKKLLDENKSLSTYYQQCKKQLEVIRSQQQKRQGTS
# [7] = biological target: T6, Mitogen-activated protein kinase kinase kinase 7 (Homo sapiens, UniProt O43318); assay: Inhibition of TAK1 (unknown origin) Lys2 labeling site by KiNativ Profiling analysis
# T6 sequence (O43318 whole entry): T5 sequence (whole entry)
# [8] = biological target: T7, Mitogen-activated protein kinase kinase kinase kinase 2 (Homo sapiens) (UniProt Q12851); assay: Inhibition of MAP4K2 Lys1 labeling site in human A-375 cells at 0.5 uM by KiNativ Profiling analysis relative to control; format: cell-based
# T7 sequence (whole entry): T3 sequence (Q12851 whole entry)
# Ephrin type-A receptor 2 [9] = biological target: T8, Ephrin type-A receptor 2 (Homo sapiens, UniProt P29317); assay: Inhibition of EphA2 ACT labeling site in human Huh-7 cell lysate at 1 uM by KiNativ Profiling analysis relative to control; format: subcellular
# BaF3 [10] = assay: Antiproliferative activity against parental mouse BaF3 cells assessed reduction in cell viability measured after 48 hrs by Celltiter-glo assay; format: functional, cell-based; conditions: BaF3, 48 h
# [11] = biological target: T9, Mitogen-activated protein kinase 14 (Homo sapiens, UniProt Q16539); assay: Inhibition of p38 alpha (unknown origin) by KiNativ Profiling analysis
# [12] = biological target: T9, Mitogen-activated protein kinase 14; assay: Inhibition of p38 alpha in human Huh-7 cell lysate at 1 uM by KiNativ Profiling analysis relative to control; format: subcellular
# BaF3 [13] = assay: Antiproliferative activity against parental mouse BaF3 cells harbouring Bcr/Abl assessed reduction in cell viability measured after 48 hrs by Celltiter-glo assay; format: functional, cell-based; conditions: BaF3, 48 h
# Method in brief: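 Cells were grown with serial dilutions of compound for 48 h, and viability was read by CellTiter-Glo. IC50 was derived from the dose–response curve. Parental Ba/F3 cells were grown in the presence of interleukin 3. The BCR-ABL line is BCR-ABL-dependent Ba/F3.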
# [14] = biological target: T4, Tyrosine-protein kinase ABL1; assay: Inhibition of ABL Lys1 labeling site in human Huh-7 cell lysate at 1 uM by KiNativ Profiling analysis relative to control; format: subcellular
# Ephrin type-A receptor 2 [15] = biological target: T8, Ephrin type-A receptor 2; assay: Inhibition of EphA2 (unknown origin) ACT labeling site by KiNativ Profiling analysis
# [16] = biological target: T2, Mitogen-activated protein kinase kinase kinase 20; assay: Inhibition of ZAK (unknown origin) Lys1 labeling site by KiNativ Profiling analysis
# Target sequence in this assay (Q9NYL2 whole entry): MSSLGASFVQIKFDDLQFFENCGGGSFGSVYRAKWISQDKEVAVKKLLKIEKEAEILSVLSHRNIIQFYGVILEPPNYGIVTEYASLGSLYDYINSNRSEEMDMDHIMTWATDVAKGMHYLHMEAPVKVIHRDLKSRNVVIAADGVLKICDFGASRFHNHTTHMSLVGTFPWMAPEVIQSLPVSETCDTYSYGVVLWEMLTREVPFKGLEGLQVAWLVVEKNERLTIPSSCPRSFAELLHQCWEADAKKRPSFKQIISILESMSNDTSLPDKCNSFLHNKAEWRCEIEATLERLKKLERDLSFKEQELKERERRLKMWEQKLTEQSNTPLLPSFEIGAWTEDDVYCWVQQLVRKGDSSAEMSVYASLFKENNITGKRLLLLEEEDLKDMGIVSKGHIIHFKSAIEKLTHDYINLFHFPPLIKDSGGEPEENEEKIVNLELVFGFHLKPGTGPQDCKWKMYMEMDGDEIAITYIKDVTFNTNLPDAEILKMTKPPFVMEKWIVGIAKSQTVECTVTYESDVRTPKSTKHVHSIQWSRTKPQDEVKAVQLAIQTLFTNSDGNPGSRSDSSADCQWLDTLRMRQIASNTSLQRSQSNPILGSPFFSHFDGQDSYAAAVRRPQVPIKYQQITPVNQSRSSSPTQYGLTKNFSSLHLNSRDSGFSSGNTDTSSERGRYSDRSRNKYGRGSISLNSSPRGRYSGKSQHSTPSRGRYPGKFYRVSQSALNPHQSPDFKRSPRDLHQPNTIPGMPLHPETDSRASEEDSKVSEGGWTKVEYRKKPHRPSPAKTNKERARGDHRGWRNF
# [17] = biological target: T10, Tyrosine-protein kinase Fes/Fps (Homo sapiens, UniProt P07332); assay: Inhibition of FES Lys1 labeling site in human Huh-7 cell lysate at 1 uM by KiNativ Profiling analysis relative to control; format: subcellular
# [18] = Oral bioavailability in Swiss albino mouse at 10 mg/kg measured upto 24 hrs by LC/MS/MS analysis; format: ADME, organism-based; conditions: in vivo
# Method in brief: (§1)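 Blood was taken at 0, 0.25, 0.5, 1, 2, 4, 6, 8, 12 and 24 h from three mice per time point, into K2EDTA. Plasma was acetonitrile-precipitated and analyzed by LC/MS/MS (LLOQ 1.138 ng/mL).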
# [19] = AUC last in Swiss albino mouse at 1 mg/kg, iv measured upto 24 hrs by LC/MS/MS analysis; format: ADME, organism-based; conditions: in vivo
# Method in brief: (§2)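 Male Swiss albino mice. […] Blood was taken into K2EDTA from three mice per time point, from 0 to 24 h. Plasma was precipitated with acetonitrile and analysed by LC/MS/MS (LLOQ 1.138 ng/mL).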
# [20] = Volume of distribution at steady state in Swiss albino mouse at 1 mg/kg, iv measured upto 24 hrs by LC/MS/MS analysis; format: ADME, organism-based; conditions: in vivo
# Method in brief: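 Blood was sampled at 0, 0.083, 0.25, 0.5, 1, 2, 4, 8, 12 and 24 h (three mice per point, K2EDTA). Plasma was precipitated with acetonitrile and quantified by LC/MS/MS (LLOQ 1.138 ng/mL).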
# [21] = AUC last in Swiss albino mouse at 10 mg/kg, po measured upto 24 hrs by LC/MS/MS analysis; format: ADME, organism-based; conditions: in vivo
# [22] = Cmax in Swiss albino mouse at 10 mg/kg, po measured upto 24 hrs by LC/MS/MS analysis; format: ADME, organism-based; conditions: in vivo
# [23] = biological target: T10, Tyrosine-protein kinase Fes/Fps; assay: Inhibition of FES (unknown origin) by KiNativ Profiling analysis
# [24] = biological target: T11, Tyrosine-protein kinase Fer (Homo sapiens, UniProt P16591); assay: Inhibition of FER (unknown origin) ACT labeling site by KiNativ Profiling analysis
# Target sequence in this assay (P16591 whole entry): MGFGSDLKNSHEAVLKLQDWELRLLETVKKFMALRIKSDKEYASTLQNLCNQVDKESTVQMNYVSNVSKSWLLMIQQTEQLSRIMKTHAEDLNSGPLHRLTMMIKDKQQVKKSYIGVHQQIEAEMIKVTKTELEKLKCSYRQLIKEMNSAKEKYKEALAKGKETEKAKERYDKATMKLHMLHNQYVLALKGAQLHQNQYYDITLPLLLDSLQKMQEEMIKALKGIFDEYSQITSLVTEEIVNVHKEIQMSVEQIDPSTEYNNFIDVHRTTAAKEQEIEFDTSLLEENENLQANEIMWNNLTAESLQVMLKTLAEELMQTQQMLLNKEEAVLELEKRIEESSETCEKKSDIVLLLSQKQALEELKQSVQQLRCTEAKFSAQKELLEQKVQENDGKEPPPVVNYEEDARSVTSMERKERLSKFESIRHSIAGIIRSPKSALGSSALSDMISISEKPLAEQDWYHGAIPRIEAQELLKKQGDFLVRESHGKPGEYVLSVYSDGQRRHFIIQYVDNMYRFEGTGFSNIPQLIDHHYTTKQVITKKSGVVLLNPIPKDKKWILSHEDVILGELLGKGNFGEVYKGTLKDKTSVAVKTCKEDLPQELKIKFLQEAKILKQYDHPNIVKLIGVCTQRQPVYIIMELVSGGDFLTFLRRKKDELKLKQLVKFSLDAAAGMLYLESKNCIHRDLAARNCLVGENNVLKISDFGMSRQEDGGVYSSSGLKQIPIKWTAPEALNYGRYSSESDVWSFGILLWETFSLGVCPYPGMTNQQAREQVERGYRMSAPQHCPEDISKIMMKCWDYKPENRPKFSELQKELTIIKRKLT
# [25] = Tmax in Swiss albino mouse at 10 mg/kg, po measured upto 24 hrs by LC/MS/MS analysis; format: ADME, organism-based; conditions: in vivo; method in brief: as §1
# [26] = Cmax in Swiss albino mouse at 1 mg/kg, iv measured upto 24 hrs by LC/MS/MS analysis; format: ADME, organism-based; conditions: in vivo; method in brief: as §2
# [27] = Half life in Swiss albino mouse at 1 mg/kg, iv measured upto 24 hrs by LC/MS/MS analysis; format: ADME, organism-based; conditions: in vivo; method in brief: as §2
# [28] = biological target: T11, Tyrosine-protein kinase Fer; assay: Inhibition of FER Lys1 labeling site in human Huh-7 cell lysate at 1 uM by KiNativ Profiling analysis relative to control; format: subcellular
# Target sequence in this assay (P16591 whole entry, looked up): as the sequence (P16591 whole entry) above
# MEF [29] = assay: Inhibition of TGFbeta induced SMAD2 phosphorylation level in TAK1 deficient mouse MEF cells at low concentration incubated for 1 hr followed by TGFbeta stimulation by Western blot analysis
# MEF [30] = assay: Inhibition of TGF-beta induced SMAD2 phosphorylation level in TAK1 deficient mouse MEF cells at low concentration incubated for 1 hr followed by TGF-beta stimulation by Western blot analysis; format: functional, cell-based
# Method in brief: (§3)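 TAK1-null MEFs grown in DMEM with 10% FBS, 2 mM L-glutamine and penicillin/streptomycin at 37 °C under 5% CO2. Inhibitors added 1 h before TGFβ (50 pM, 45 min). Cells lysed in ice-cold buffer with phosphatase and protease inhibitors, extracts cleared at 16000g, then p38 and SMAD2 phosphorylation assessed by Western blot.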
# MEF [31] = assay: Inhibition of IL-1 induced p38 MAPK phosphorylation level in TAK1 deficient mouse MEF cells at low concentration incubated for 1 hr followed by IL-1 stimulation by Western blot analysis; format: functional, cell-based
# Method in brief: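 WT and TAK1-null MEFs were grown in DMEM with 10% FBS, then held in 0.1% FBS for 16 h. Cells were pretreated with inhibitor for 1 h, then stimulated with mouse IL-1α (5 ng/mL, 10 min). Cells were lysed in ice-cold buffer, and extracts were cleared at 16000g and analysed by Western blot.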
# MEF [32] = assay: Inhibition of TGF-beta induced p38 MAPK phosphorylation level in TAK1 deficient mouse MEF cells at low concentration incubated for 1 hr followed by TGF-beta stimulation by Western blot analysis; format: functional, cell-based; method in brief: as §3
# T4 sequence (P00519 whole entry): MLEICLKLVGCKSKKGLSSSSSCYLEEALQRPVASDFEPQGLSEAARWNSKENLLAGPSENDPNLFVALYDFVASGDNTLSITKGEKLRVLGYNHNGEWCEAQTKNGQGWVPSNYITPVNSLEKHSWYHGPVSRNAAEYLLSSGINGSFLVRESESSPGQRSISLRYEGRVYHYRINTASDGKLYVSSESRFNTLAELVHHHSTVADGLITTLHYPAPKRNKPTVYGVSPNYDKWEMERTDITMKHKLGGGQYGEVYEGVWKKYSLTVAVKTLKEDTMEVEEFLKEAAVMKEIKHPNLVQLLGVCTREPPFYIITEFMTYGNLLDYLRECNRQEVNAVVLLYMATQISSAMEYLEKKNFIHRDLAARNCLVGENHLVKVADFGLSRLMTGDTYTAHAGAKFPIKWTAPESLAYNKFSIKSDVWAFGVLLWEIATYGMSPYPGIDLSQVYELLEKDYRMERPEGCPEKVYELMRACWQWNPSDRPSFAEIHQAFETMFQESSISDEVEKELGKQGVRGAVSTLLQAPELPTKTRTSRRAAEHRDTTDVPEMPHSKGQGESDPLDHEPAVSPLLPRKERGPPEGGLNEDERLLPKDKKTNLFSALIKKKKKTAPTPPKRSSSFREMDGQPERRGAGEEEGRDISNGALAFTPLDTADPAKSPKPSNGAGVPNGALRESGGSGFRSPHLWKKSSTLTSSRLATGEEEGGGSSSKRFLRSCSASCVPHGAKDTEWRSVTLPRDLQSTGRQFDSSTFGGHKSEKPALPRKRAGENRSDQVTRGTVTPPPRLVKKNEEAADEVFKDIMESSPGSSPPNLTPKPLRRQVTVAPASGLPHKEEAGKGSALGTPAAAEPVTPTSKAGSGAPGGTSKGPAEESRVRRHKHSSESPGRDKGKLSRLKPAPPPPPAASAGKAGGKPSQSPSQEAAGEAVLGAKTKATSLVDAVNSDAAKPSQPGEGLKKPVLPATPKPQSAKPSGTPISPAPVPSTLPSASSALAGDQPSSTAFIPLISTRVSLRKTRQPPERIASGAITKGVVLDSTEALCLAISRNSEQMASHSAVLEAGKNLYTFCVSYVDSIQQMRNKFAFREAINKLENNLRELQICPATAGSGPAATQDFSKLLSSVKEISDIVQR
# T9 sequence (Q16539 whole entry): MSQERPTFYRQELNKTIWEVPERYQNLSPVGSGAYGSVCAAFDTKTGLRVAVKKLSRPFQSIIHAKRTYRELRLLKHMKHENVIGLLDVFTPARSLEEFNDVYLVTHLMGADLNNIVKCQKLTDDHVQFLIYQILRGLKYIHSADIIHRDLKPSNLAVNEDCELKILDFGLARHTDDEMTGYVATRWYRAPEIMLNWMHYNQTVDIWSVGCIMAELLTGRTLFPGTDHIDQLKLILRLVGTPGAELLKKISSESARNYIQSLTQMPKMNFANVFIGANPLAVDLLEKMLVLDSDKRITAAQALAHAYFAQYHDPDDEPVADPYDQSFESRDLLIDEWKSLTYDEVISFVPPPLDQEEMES
# T10 sequence (P07332 whole entry): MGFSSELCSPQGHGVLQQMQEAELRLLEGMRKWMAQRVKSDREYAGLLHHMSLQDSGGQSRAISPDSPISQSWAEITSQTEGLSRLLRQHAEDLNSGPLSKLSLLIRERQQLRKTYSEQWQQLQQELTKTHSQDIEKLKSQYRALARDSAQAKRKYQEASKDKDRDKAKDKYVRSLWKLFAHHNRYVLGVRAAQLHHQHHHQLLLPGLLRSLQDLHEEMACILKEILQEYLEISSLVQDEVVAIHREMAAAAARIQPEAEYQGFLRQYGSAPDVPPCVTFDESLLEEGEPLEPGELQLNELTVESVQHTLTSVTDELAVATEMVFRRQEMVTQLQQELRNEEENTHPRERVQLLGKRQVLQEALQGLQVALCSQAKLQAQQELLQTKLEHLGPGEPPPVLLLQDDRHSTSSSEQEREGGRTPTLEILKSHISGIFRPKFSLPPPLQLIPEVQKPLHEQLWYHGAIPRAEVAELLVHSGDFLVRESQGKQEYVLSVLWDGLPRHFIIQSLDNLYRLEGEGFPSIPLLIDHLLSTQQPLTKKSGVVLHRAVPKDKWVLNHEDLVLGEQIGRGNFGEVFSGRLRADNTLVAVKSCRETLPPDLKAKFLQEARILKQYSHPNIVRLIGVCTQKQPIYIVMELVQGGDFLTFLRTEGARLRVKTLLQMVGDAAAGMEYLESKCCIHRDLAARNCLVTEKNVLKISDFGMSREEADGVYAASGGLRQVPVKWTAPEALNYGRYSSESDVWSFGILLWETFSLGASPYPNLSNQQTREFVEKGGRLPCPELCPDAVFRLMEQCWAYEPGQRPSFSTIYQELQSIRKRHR
IC50 [3] [nM],inhibition [5] [%],inhibition [6] [%],IC50 [7] [nM],inhibition [8] [%],IC50 [11] [nM],inhibition [12] [%],inhibition [14] [%],inhibition [17] [%],F [18] [%],AUClast [19] [ng·h/mL],Vdss [20] [L/kg],AUClast [21] [ng·h/mL],Cmax [22] [ng/mL],IC50 [23] [nM],IC50 [24] [nM],Tmax [25] [h],Cmax [26] [ng/mL],SMILES,IC50 (BaF3 [10]) [nM],IC50 (BaF3 [13]) [nM],further results
20.6,92.8,74.3,217,84.3,70.1,91.8,77.2,–,–,–,–,–,–,–,–,–,–,CCN1CCN(Cc2ccc(NC(=O)c3ccc(C)c(CCc4cnc5[nH]ccc5c4OC)c3)cc2C(F)(F)F)CC1,4810,10,IC50 [1]: 12.5 nM; inhibition [2]: > 96%; inhibition [4]: 89.9%; inhibition (Ephrin type-A receptor 2 [9]): 80.9%; IC50 (Ephrin type-A receptor 2 [15]): 77.1 nM; IC50 [16]: 72.5 nM
18.2,59.6,57.7,41.1,> 94,149,82.8,–,82.7,38.6,554,5.42,2136,233,69.7,74.8,4,317,CCN1CCN(Cc2ccc(NC(=O)c3ccc(C)c(Oc4ncnc5[nH]c(C)cc45)c3)cc2C(F)(F)F)CC1,> 10000,20,t1/2 [27]: 2.94 h
–,74.1,78.5,–,91.3,250,98.6,58.4,78.5,–,–,–,–,–,252,577,–,–,CCN1CCN(Cc2ccc(NC(=O)c3ccc(C)c(Oc4cc(NC)ncn4)c3)cc2C(F)(F)F)CC1,> 10000,46,inhibition [28]: 75.8%
30.5,80.6,83.7,129,93.2,–,–,78.8,94.7,–,–,–,–,–,50.8,36.1,–,–,CCN1CCN(Cc2ccc(NC(=O)c3ccc(C)c(Oc4ncnc5cc(OC)c(OC)cc45)c3)cc2C(F)(F)F)CC1,> 10000,92,inhibition [28]: 92.9%
–,–,–,–,–,–,–,–,–,–,–,–,–,–,–,–,–,–,COc1cc(O)c2c(c1)/C=C/C[C@H](O)[C@H](O)C(=O)/C=C\C[C@H](C)OC2=O,–,–,inhibition (MEF [29]): Active; inhibition (MEF [30]): Active; inhibition (MEF [31]): Active; inhibition (MEF [32]): Active
19.8,74.2,77.7,44.9,> 86,130,85.2,–,–,21.8,236.6,9.5,516.2,134,–,–,2,230.9,CCN1CCN(Cc2ccc(NC(=O)c3ccc(C)c(Oc4ncnc5[nH]ccc45)c3)cc2C(F)(F)F)CC1,8160,55,t1/2 [27]: 2.33 h
43.8,93,86.5,75.5,89.9,29.8,96.6,–,–,11.1,167.9,6.1,186.2,61.3,–,–,0.5,280.3,CCN1CCN(Cc2ccc(NC(=O)c3ccc(C)c(Oc4ncnc5[nH]ncc45)c3)cc2C(F)(F)F)CC1,7910,55,inhibition [2]: 95.2%; t1/2 [27]: 0.87 h; IC50 [16]: 127 nM
